Here are results for 1 compound from ChEMBL document CHEMBL4699492, “Discovery of Novel Pyrazolo[3,4-b] Pyridine Derivatives with Dual Activities of Vascular Remodeling Inhibition and Vasodilation for the Treatment of Pulmonary Arterial Hypertension” (J Med Chem, 2020).

The target in series [1] is AMP-activated protein kinase, AMPK (Homo sapiens) (UniProt P54646+O43741+P54619+Q9UGJ0+Q9Y478+Q13131+Q9UGI9). As to the kind of experiment: Inhibition of AMPK in hypoxia-induced HLF1 cells assessed as reduction in cell migration measured after 24 hrs by wound healing assay. As to conditions: dose microM 5-10, time 24.0 hrs. It is filed as cell-based. In a few lines: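 Wound-healing assay. 5 × 10^4 cells were seeded per well and grown 24 h to near confluence. The monolayer was scratched with a pipette tip and washed with PBS. Cells were then kept in 1% FBS medium with TGF-β (10 ng/mL) or under hypoxia (1% O2, 5% CO2, 94% N2), alone or with compound. Migration ran 24 h at 37 °C, imaged at 0 and 24 h. Mean ± SD from three independent experiments.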

Series [2] can be described thus: Protein binding in human plasma. Format: ADME, cell-free. As to conditions: read-out: PPB (converted).
The subject of series [3] is Rattus norvegicus. The series can be described thus: Inhibition of vascular remodeling activity in Sprague-Dawley rat model of hypoxia-induced pulmonary artery hypertension assessed as increase in body weight at 10 mg/kg, po administered daily for 2 weeks. It is filed as functional, organism-based.
Series [4] relates to Pulmonary Artery Smooth Muscle Cells. As to the kind of experiment: Stimulation of sGC in HPASMC assessed as increase in intracellular cGMP level at 100 uM measured after 1 hr in presence of PDE5 inhibitor IBMX and sGC inhibitor ODQ by cGMP-d2/europium cryptate reagent based HTRF assay. Format: tissue-based. As to conditions: Homo sapiens. In a few lines: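 HPASMCs were suspended at 100,000 cells/mL in PBS with 0.2% BSA, with or without 10 µM ODQ. Compounds were added as a 6-point, 10-fold dilution series; the top 2× stock was 200 µM. Incubation was 1 h at room temperature, in triplicate. cGMP-d2 in lysis buffer and europium cryptate were then added for 1 h before HTRF reading. Three independent experiments.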

Series [5] in a line: Solubility of compound in water at pH 7.3. Format: physicochemical. As to conditions: buffer.
The nature of series [6]: Antiproliferative activity against HLF1 cells assessed as reduction in TGFbeta-induced cell proliferation measured after 48 hrs by CCK8 assay. Conditions: Homo sapiens, HLF1, 48 h. Format: functional, cell-based. Summed up:
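HPASMCs grown in high-glucose D-MEM with 20% FBS and HLF1 in D-MEM/F-12 (1:1) with 10% FBS. Cells stimulated with TGF-β (10 ng/mL) at 37 °C, 5% CO2, then exposed to a concentration range for 48 h. CCK-8 added for 4 h and absorbance read at 490 nm. IC50 derived from the curves.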
A general note: Tetrazolium assays rely on reduction of a dye to a coloured formazan, in cell work by metabolically active cells.

Series [7] concerns Aorta. The series can be described thus: Vasodilating activity in Sprague-Dawley rat aortic rings assessed as reduction in phenylephrine-induced contractions. Format: functional, tissue-based. In a few lines: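 Thoracic aorta from male SD rats (250-280 g) anesthetized with chloral hydrate, cut into 4 mm rings. Rings held in Krebs-Henseleit at 37 °C gassed with 95% O2/5% CO2, under 2 g resting tension, equilibrated 60 min, and precontracted with 10^-7 M phenylephrine. Cumulative concentrations of 3×10^-9 to 10^-6 M (final) applied. Percent relaxation of the initial contraction taken at 1 µM, and EC50 derived.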

In series [8] the test system is Rattus norvegicus. The series can be described thus: Inhibition of vascular remodeling activity in Sprague-Dawley rat model of hypoxia-induced pulmonary artery hypertension assessed as right ventricular systolic pressure at 10 mg/kg, po administered daily for 2 weeks by catheter method (reference value: 26.2 mmHg). It is filed as functional.
For series [9], the system named is Rattus norvegicus. As to the kind of experiment: In vivo inhibition of AMPK in Sprague-Dawley rat model of hypoxia-induced pulmonary artery hypertension assessed as reduction in ACC phosphorylation in lungs at 10 mg/kg, po administered daily for 2 weeks by Western blot analysis. Format: functional, organism-based. Summed up: (§1)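 Hypoxic PAH model in male SD rats (160-200 g) kept at 10% O2 for 4 weeks. Oral dosing at 10 mg/kg daily for 14 days, suspended in 0.5% CMC-Na; control and hypoxia groups received vehicle only. Lungs homogenized in RIPA with protease and phosphatase inhibitors. 30 µg protein run on 10% SDS-PAGE, then PVDF blotting, with β-actin as loading reference. Three independent runs.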

For series [10], the target named is cGMP-specific 3',5'-cyclic phosphodiesterase (Homo sapiens) (UniProt O76074). As to the kind of experiment: Inhibition of PDE5A1 catalytic domain (535 to 860 residues) (unknown origin) expressed in Escherichia coli BL21 (DE3) at 100 nM using [3H]cGMP as substrate after 15 mins by liquid scintillation counting method relative to control. Summed up: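 PDE reaction in 50 mM Tris-HCl pH 8.0 with 4 mM MnCl2 or 10 mM MgCl2 and 1 mM DTT, using 3H-cGMP substrate. Run 15 min at room temperature, stopped with 0.2 M ZnSO4, and product precipitated with 0.2 M Ba(OH)2. Radioactivity of the supernatant counted by liquid scintillation. Inhibition rate calculated, with sildenafil as reference.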

The subject of series [11] is Rattus norvegicus. As to the kind of experiment: Inhibition of vascular remodeling activity in Sprague-Dawley rat model of hypoxia-induced pulmonary artery hypertension assessed as reduction in Smad2 phosphorylation in lungs at 10 mg/kg, po administered daily for 2 weeks by Western blot analysis. It is filed as functional, organism-based. In a few lines:
as §1
A general note: A western blot detects proteins with antibodies after separation by electrophoresis.

For series [12], the species on record is Homo sapiens. The series can be described thus: Inhibition of CaMKKbeta phosphorylated recombinant human AMPK alpha1/beta1/gamma1 using 1-biotin as substrate incubated for 60 mins by HTRF assay. Conditions: time 1.0 hrs. Summed up:
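Kinase reaction with 0.16 µM STK substrate 1-biotin, 0.8 mmol DTT, 4 mmol MgCl2, 4 µM ATP and compound, started by adding 1 ng/µl CaMKKβ-prephosphorylated AMPK (α1β1γ1). Ran 1 h at 37 °C, then Eu3+-cryptate STK antibody plus 57.5 nmol/L XL-665 for 1 h at room temperature. Activity read as the 665/620 ratio ×10000. Curves averaged from three independent experiments.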
(TR-FRET usually uses a lanthanide donor and a delayed reading to cut background.)

The nature of series [13]: Effect on total AMPK level in lungs of Sprague-Dawley rat model of hypoxia-induced pulmonary artery hypertension at 10 mg/kg, po administered daily for 2 weeks by Western blot analysis. It is filed as ADME, organism-based. As to conditions: in vivo, 336 h. Summed up:
as §1

Series [14] can be described thus: Effect on total Smad2/3 level in lungs of Sprague-Dawley rat model of hypoxia-induced pulmonary artery hypertension at 10 mg/kg, po administered daily for 2 weeks by Western blot analysis. It is filed as ADME, organism-based. As to conditions: in vivo, 336 h. Summed up: as §1
Series [15] in a line: Antiproliferative activity against HPASMC measured after 48 hrs under hypoxic condition by CCK8 assay. Format: functional, tissue-based. Conditions: Homo sapiens, Pulmonary Artery Smooth Muscle Cells. In a few lines:
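HPASMCs were grown in high-glucose D-MEM with 20% FBS, and HLF1 in D-MEM/F-12 (1:1) with 10% FBS. Cells were seeded for exponential growth, then exposed to a range of compound concentrations for 48 h at 37 °C under hypoxia (1% O2, 5% CO2, 94% N2). CCK-8 was added for 4 h and absorbance read at 490 nm. IC50 came from dose-response curves averaged over three independent experiments.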

Series [16] is described as follows: Effect on total ACC level in lungs of Sprague-Dawley rat model of hypoxia-induced pulmonary artery hypertension at 10 mg/kg, po administered daily for 2 weeks by Western blot analysis. Format: ADME, organism-based. As to conditions: in vivo, 336 h. In a few lines: as §1
Series [17] relates to Rattus norvegicus. The series can be described thus: In vivo inhibition of AMPK in Sprague-Dawley rat model of hypoxia-induced pulmonary artery hypertension assessed as reduction in AMPK phosphorylation in lungs at 10 mg/kg, po administered daily for 2 weeks by Western blot analysis. It is filed as functional, organism-based. Summed up:
as §1

Series [18] is described as follows: Solubility of compound in water at pH 3.5. Format: physicochemical. As to conditions: buffer.
In series [19] the test system is Rattus norvegicus. As to the kind of experiment: Inhibition of vascular remodeling activity in Sprague-Dawley rat model of hypoxia-induced pulmonary artery hypertension assessed as decrease in ratio of RV/tibial length at 10 mg/kg, po administered daily for 2 weeks. Format: functional, organism-based.

In brackets after ≈: the same amount, converted by molar mass. Activity calls are given as the source filed them. No cut-off for these calls is given here.

Regarding `Cc1ccccc1COc1nc2c(cc1-c1nc(N)cc(N)n1)c(C)nn2-c1ccccc1`, the figures for the inhibition result in series [1], in series [10] and in series [12] were “Dose-dependent effect”, 4.3% and “Dose-dependent effect”, respectively. In addition, in [2], the fraction unbound was 0.002. Besides, the inhibition entry in series [3], in series [9], in series [11], in [17] and in [19] was “Active” in each case. In addition, the result in series [4] was inactive. The figures for the solubility in series [5] and in series [18] were 0.034 µg/mL (≈ 0.0777 µM) and 0.028 µg/mL (≈ 0.064 µM), respectively. The half-maximal inhibitory concentration (IC50) in series [6] came out at 38.5 µM; in [15], 20.8 µM. In addition, in [7], the EC50 worked out at 0.29 µM. Also, the Activity is 22 mmHg in series [8], “Non-Toxic” in series [13], “Non-Toxic” in series [14] and “Non-Toxic” in series [16].

One may read the inhibition as the change of the read-out against control, counted positive when it falls. Broadly, the solubility is the dissolved amount per volume that the medium holds. High values mean much dissolved substance, low ones little dissolved substance. Usually IC50 stands for the point on the concentration scale where inhibition reaches its midpoint. Usually EC50 stands for the concentration needed to bring the measured effect to its halfway point.
